Assay results as given in ChEMBL document CHEMBL4382211, “Design, synthesis, and X-ray studies of potent HIV-1 protease inhibitors incorporating aminothiochromane and aminotetrahydronaphthalene carboxamide derivatives as the P2 ligands” (Eur J Med Chem, 2018).

Experiments:
[1] = test system: Human immunodeficiency virus 1; test: Antiviral activity against HIV1 NL4-3 infected in human MT4 cells after 7 days by MTT assay; type: functional, organism-based; settings: Human immunodeficiency virus 1, NL4-3, MT4, 168 h
How it was run: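 MT-4 human T-lymphoid cells were exposed to HIV-1 NL4-3 (subtype B). IC50 values are the mean of at least two experiments.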

Protease = Protease (Human immunodeficiency virus 1, UniProt Q9YQ12); test: Inhibition of HIV1 protease using fluorogenic substrate by continuous fluorometric assay
Sequence of Protease (Q9YQ12 whole entry): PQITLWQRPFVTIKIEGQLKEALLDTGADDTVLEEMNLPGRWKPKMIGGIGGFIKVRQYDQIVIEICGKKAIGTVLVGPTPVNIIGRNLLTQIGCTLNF

[2] = (§1) Cytotoxicity against human MT4 cells after 7 days by MTT assay; type: cell-based; settings: MT4 cells
[3] = Selectivity index, ratio of CC50 for human MT4 cells to IC50 for HIV1 NL4-3; type: toxicity; settings: read-out: Ratio CC50/IC50
How it was run: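 Antiviral IC50 measured in MT-4 human T-lymphoid cells exposed to HIV-1 NL4-3 (subtype B), with values the mean of at least two experiments. CC50 (cytotoxicity) determined in MT-4 cells, given in μM. Index calculated as CC50 divided by IC50.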

MT4 = test: as §1; type: cell-based; settings: mt4, 168 h

In the case of CC(C)(C)NC(=O)[C@@H]1C[C@@H]2CCCC[C@@H]2CN1C[C@@H](O)[C@H](Cc1ccccc1)NC(=O)[C@H](CC(N)=O)NC(=O)c1ccc2ccccc2n1, the IC50 [1] is reported as 15 nM.
For COc1ccc(S(=O)(=O)N(CC(C)C)C[C@@H](O)[C@H](Cc2ccccc2)NC(=O)c2ccc3c(c2)[C@@H](NC(=O)OC(C)(C)C)CC[C@H]3O)cc1, the IC50 [1] was over 1000 nM and the Ki (Protease) was 0.3 nM.
Work on COc1ccc(S(=O)(=O)N(CC(C)C)C[C@@H](O)[C@H](Cc2ccccc2)NC(=O)c2ccc3c(c2)[C@H](NC(=O)OC(C)(C)C)CC[C@@H]3O)cc1 yielded an IC50 [1] of over 1000 nM and a Ki (Protease) of 1.63 nM.
Work on COc1ccc(S(=O)(=O)N(CC(C)C)C[C@@H](O)[C@H](Cc2ccccc2)NC(=O)c2ccc3c(c2)[C@@H](N)CC[C@H]3O)cc1 yielded an IC50 [1] of over 1000 nM and a Ki (Protease) of 17 nM.
For COc1ccc(S(=O)(=O)N(CC(C)C)C[C@@H](O)[C@H](Cc2ccccc2)NC(=O)c2ccc3c(c2)[C@H](N)CC[C@@H]3O)cc1, the IC50 [1] was over 1000 nM and the Ki (Protease) was 1.1 nM.
Work on COc1ccc(S(=O)(=O)N(CC(C)C)C[C@@H](O)[C@H](Cc2ccccc2)NC(=O)c2ccc3c(c2)[C@H](NC(=O)OC(C)(C)C)CCS3(=O)=O)cc1 yielded an IC50 [1] of 476 nM, a CC50 at 168 h [2] of over 100000 nM and a selectivity ratio [3] of over 210. The Ki (Protease) was 0.1 nM.
COc1ccc(S(=O)(=O)N(CC(C)C)C[C@@H](O)[C@H](Cc2ccccc2)NC(=O)c2ccc3c(c2)[C@@H](N)CC[C@@H]3O)cc1 showed an IC50 [1] of 232 nM, a CC50 (MT4) of 35100 nM and a selectivity ratio [3] of 151. It also gave a Ki (Protease) of 0.06 nM.
Work on COc1ccc(S(=O)(=O)N(CC(C)C)C[C@@H](O)[C@H](Cc2ccccc2)NC(=O)c2ccc3c(c2)[C@@H](NC(=O)OC(C)(C)C)CCS3(=O)=O)cc1 yielded an IC50 [1] of 47 nM, a CC50 at 168 h [2] of over 100000 nM and a selectivity ratio [3] of over 2130. For the same compound, the Ki (Protease) was 0.008 nM.
COc1ccc(S(=O)(=O)N(CC(C)C)C[C@@H](O)[C@H](Cc2ccccc2)NC(=O)c2ccc3c(c2)[C@@H](NC(=O)OC(C)(C)C)CC[C@@H]3O)cc1 showed an IC50 [1] of 254 nM, a CC50 (MT4) of 33300 nM and a selectivity ratio [3] of 131. For the same compound, the Ki (Protease) was 0.14 nM.
Work on COc1ccc(S(=O)(=O)N(CC(C)C)C[C@@H](O)[C@H](Cc2ccccc2)NC(=O)c2ccc3c(c2)[C@@H](NC(=O)OC(C)(C)C)CCS3)cc1 yielded an IC50 [1] of over 1000 nM and a Ki (Protease) of 0.38 nM.
With COc1ccc(S(=O)(=O)N(CC(C)C)C[C@@H](O)[C@H](Cc2ccccc2)NC(=O)c2ccc3c(c2)[C@H](NC(=O)OC(C)(C)C)CCS3)cc1 the IC50 [1] was over 1000 nM and the Ki (Protease) was 26.7 nM.
For COc1ccc(S(=O)(=O)N(CC(C)C)C[C@@H](O)[C@H](Cc2ccccc2)NC(=O)c2ccc3c(c2)[C@@H](N)CCS3(=O)=O)cc1, the IC50 [1] was over 1000 nM and the Ki (Protease) was 15.8 nM.
In the case of COc1ccc(S(=O)(=O)N(CC(C)C)C[C@@H](O)[C@H](Cc2ccccc2)NC(=O)c2ccc3c(c2)[C@H](N)CCS3(=O)=O)cc1, the IC50 [1] is reported as over 1000 nM and the Ki (Protease) is reported as 18 nM.
